Data taken from ChEMBL document CHEMBL1144562, “Synthesis of a new class of 2-anilino substituted nicotinyl arylsulfonylhydrazides as potential anticancer and antibacterial agents” (2007).
Values after ≈ are worked out from the molar mass of the structure shown.

How the values were obtained:
Escherichia coli = experiment: Antibacterial activity against Escherichia coli MTCC 448 after 18 hrs; format: functional; settings: MTCC 448, 18 h
Procedure, shortened: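 Disc diffusion (Kirby–Bauer) on Mueller-Hinton agar inoculated with fresh bacteria at 1-5 × 10^4 cfu mL-1. Compounds were dissolved in DMF at a range of concentrations, and discs were placed in triplicate. Plates were incubated at 30 °C for 18 h. MIC was taken as the lowest concentration giving no visible bacterial growth on the plate.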

SK-MEL-28 = experiment: Antitumor activity against SK-MEL-28 cells; format: functional; settings: Homo sapiens
[1] = Antitumor activity against LOX IMV1 cells; format: functional; settings: Homo sapiens
M14 = experiment: Antitumor activity against M14 cells; format: functional; settings: Homo sapiens
SN12C = experiment: Antitumor activity against SN12C cells; format: functional; settings: Homo sapiens
Procedure, shortened: (§1)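 Tested in the NCI 60-human-tumour-cell-line panel at five concentrations, in 10-fold dilutions from 10^-4 to 10^-8 M. Three parameters were taken from the dose-response data, each as log10 of the molar concentration: GI50 (50% net growth inhibition), TGI (total growth inhibition) and LC50 (50% net cell death).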

NCI-H226 = experiment: Antitumor activity against NCI-H226 cells; format: functional; settings: Homo sapiens
[2] = Antitumor activity against NCI-H322 cells; format: functional; settings: Homo sapiens
BT-549 = experiment: Antitumor activity against BT549 cells; format: functional; settings: Homo sapiens
HCC 2998 = experiment: Antitumor activity against HCC2998 cells; format: functional; settings: Homo sapiens
COLO 205 = experiment: Antitumor activity against COLO205 cells; format: functional; settings: Homo sapiens
HOP-62 = experiment: Antitumor activity against HOP62 cells; format: functional; settings: Homo sapiens
SF-268 = experiment: Antitumor activity against SF268 cells; format: functional; settings: Homo sapiens
MDA-MB-435 = experiment: Antitumor activity against MDA-MB-435 cells; format: functional; settings: Homo sapiens
MCF7 = experiment: Antitumor activity against MCF7 cells; format: functional; settings: Homo sapiens
SR = experiment: Antitumor activity against SR cells; format: functional; settings: Homo sapiens; procedure, shortened: as §1
SNB-75 = experiment: Antitumor activity against SNB75 cells; format: functional; settings: Homo sapiens; procedure, shortened: as §1
SW-620 = experiment: Antitumor activity against SW620 cells; format: functional; settings: Homo sapiens; procedure, shortened: as §1
NCI-H460 = experiment: Antitumor activity against NCI-H460 cells; format: functional; settings: Homo sapiens
SF-295 = experiment: Antitumor activity against SF295 cells; format: functional; settings: Homo sapiens
T47D = experiment: Antitumor activity against T47D cells; format: functional; settings: Homo sapiens; procedure, shortened: as §1
PC-3 = experiment: Antitumor activity against PC3 cells; format: functional; settings: Homo sapiens
Hs-578T = experiment: Antitumor activity against HS578T cells; format: functional; settings: Homo sapiens
UACC-62 = experiment: Antitumor activity against UACC62 cells; format: functional; settings: Homo sapiens; procedure, shortened: as §1
HT-29 = experiment: Antitumor activity against HT29 cells; format: functional; settings: Homo sapiens
786-0 = experiment: Antitumor activity against 786-0 cells; format: functional; settings: Homo sapiens
SF-539 = experiment: Antitumor activity against SF539 cells; format: functional; settings: Homo sapiens
K562 = experiment: Antitumor activity against K562 cells; format: functional; settings: Homo sapiens
[3] = Antitumor activity against HL60 (TB) cells; format: functional, HL-60(TB); settings: Homo sapiens, HL-60
Procedure, shortened: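 NCI 60-cell-line in vitro screen (leukaemia subpanel). Compound tested at five 10-fold dilutions from 10^-4 to 10^-8 M. Dose-response parameters: GI50 (concentration giving 50% net growth inhibition), TGI (total growth inhibition) and LC50 (50% net cell death), each reported as log10 of molar concentration.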

SK-MEL-5 = experiment: Antitumor activity against SK-MEL-5 cells; format: functional; settings: Homo sapiens; procedure, shortened: as §1
A549 = experiment: Antitumor activity against A549 cells; format: functional; settings: Homo sapiens
OVCAR-4 = experiment: Antitumor activity against OVCAR4 cells; format: functional; settings: Homo sapiens
OVCAR-8 = experiment: Antitumor activity against OVCAR8 cells; format: functional; settings: Homo sapiens
ACHN = experiment: Antitumor activity against ACHN cells; format: functional; settings: Homo sapiens
UACC-257 = experiment: Antitumor activity against UACC257 cells; format: functional; settings: Homo sapiens; procedure, shortened: as §1
U-251 = experiment: Antitumor activity against U251 cells; format: functional; settings: Homo sapiens; procedure, shortened: as §1
OVCAR-3 = experiment: Antitumor activity against OVCAR-3 cells; format: functional; settings: Homo sapiens
CCRF-CEM = experiment: Antitumor activity against CCRF-CEM cells; format: functional; settings: Homo sapiens
RXF 393 = experiment: Antitumor activity against RXF393 cells; format: functional; settings: Homo sapiens
KM12 = experiment: Antitumor activity against KM12 cells; format: functional; settings: Homo sapiens
EKVX = experiment: Antitumor activity against EKVX cells; format: functional; settings: Homo sapiens
[4] = read-out: Log LC50 (the source's name) (converted)

## CC(=O)Nc1ccc(S(=O)(=O)NNC(=O)c2cccnc2Nc2ccc(Cl)cc2)cc1
Escherichia coli
  MIC: 18 µg/mL (≈ 39.1 µM)
SK-MEL-28
  GI50: 23.4 µM
  LC50: > 100 µM
SK-MEL-28; read-out: Log TGI (converted)
  TGI: > 100 µM
[1]
  GI50: 24 µM
  LC50: > 100 µM
[1]; read-out: Log TGI (converted)
  TGI: > 100 µM
M14
  GI50: 11.5 µM
  LC50: > 100 µM
M14; read-out: Log TGI (converted)
  TGI: > 100 µM
SN12C
  GI50: 58.9 µM
  LC50: > 100 µM
SN12C; read-out: Log TGI (converted)
  TGI: > 100 µM
NCI-H226
  GI50: 42.7 µM
NCI-H226; [4]
  CC50: > 100 µM
NCI-H226; read-out: Log TGI (converted)
  TGI: > 100 µM
[2]
  GI50: > 100 µM
[2]; [4]
  CC50: > 100 µM
[2]; read-out: Log TGI (converted)
  TGI: > 100 µM
BT-549
  GI50: 25.1 µM
  LC50: > 100 µM
BT-549; read-out: Log TGI (converted)
  TGI: > 100 µM
HCC 2998
  GI50: 8.32 µM
  LC50: > 100 µM
HCC 2998; read-out: Log TGI (converted)
  TGI: > 100 µM
COLO 205
  GI50: 10.2 µM
  LC50: > 100 µM
COLO 205; read-out: Log TGI (converted)
  TGI: 57.5 µM
HOP-62
  GI50: > 100 µM
HOP-62; [4]
  CC50: > 100 µM
HOP-62; read-out: Log TGI (converted)
  TGI: > 100 µM
SF-268
  GI50: 21.9 µM
  LC50: > 100 µM
SF-268; read-out: Log TGI (converted)
  TGI: > 100 µM
MDA-MB-435
  GI50: 3.24 µM
  LC50: > 100 µM
MDA-MB-435; read-out: Log TGI (converted)
  TGI: > 100 µM
MCF7
  GI50: 4.37 µM
  LC50: > 100 µM
MCF7; read-out: Log TGI (converted)
  TGI: > 100 µM
SR
  GI50: 6.31 µM
  LC50: > 100 µM
SR; read-out: Log TGI (converted)
  TGI: > 100 µM
SNB-75
  GI50: 5.5 µM
SNB-75; [4]
  CC50: > 100 µM
SNB-75; read-out: Log TGI (converted)
  TGI: > 100 µM
SW-620
  GI50: 7.59 µM
SW-620; [4]
  CC50: > 100 µM
SW-620; read-out: Log TGI (converted)
  TGI: > 100 µM
NCI-H460
  GI50: 4.68 µM
  LC50: > 100 µM
NCI-H460; read-out: Log TGI (converted)
  TGI: > 100 µM
SF-295
  GI50: 3.47 µM
SF-295; [4]
  CC50: > 100 µM
SF-295; read-out: Log TGI (converted)
  TGI: > 100 µM
T47D
  GI50: 6.31 µM
T47D; [4]
  CC50: > 100 µM
T47D; read-out: Log TGI (converted)
  TGI: > 100 µM
PC-3
  GI50: 29.5 µM
  LC50: > 100 µM
PC-3; read-out: Log TGI (converted)
  TGI: > 100 µM
Hs-578T
  GI50: 24 µM
Hs-578T; [4]
  CC50: > 100 µM
Hs-578T; read-out: Log TGI (converted)
  TGI: > 100 µM
UACC-62
  GI50: 8.91 µM
  LC50: > 100 µM
UACC-62; read-out: Log TGI (converted)
  TGI: > 100 µM
HT-29
  GI50: 3.98 µM
  LC50: > 100 µM
HT-29; read-out: Log TGI (converted)
  TGI: > 100 µM
786-0
  GI50: 47.9 µM
  LC50 (lethal concentration, 50%): > 100 µM
786-0; read-out: Log TGI (converted)
  TGI: > 100 µM
SF-539
  GI50: 15.5 µM
  LC50: > 100 µM
SF-539; read-out: Log TGI (converted)
  TGI: 75.9 µM
K562
  GI50: 8.51 µM
  LC50: > 100 µM
K562; read-out: Log TGI (converted)
  TGI: > 100 µM
[3]
  GI50: 9.77 µM
  LC50: > 100 µM
[3]; read-out: Log TGI (converted)
  TGI: > 100 µM
SK-MEL-5
  GI50: 5.62 µM
  LC50: > 100 µM
SK-MEL-5; read-out: Log TGI (converted)
  TGI: > 100 µM
A549
  GI50: 32.4 µM
  LC50: > 100 µM
A549; read-out: Log TGI (converted)
  TGI: > 100 µM
OVCAR-4
  GI50: 44.7 µM
  LC50 (lethal concentration, 50%): > 100 µM
OVCAR-4; read-out: Log TGI (converted)
  TGI: > 100 µM
OVCAR-8
  GI50: 36.3 µM
OVCAR-8; [4]
  CC50: > 100 µM
OVCAR-8; read-out: Log TGI (converted)
  TGI: > 100 µM
ACHN
  GI50: 52.5 µM
  LC50: > 100 µM
ACHN; read-out: Log TGI (converted)
  TGI: 75.9 µM
UACC-257
  GI50: 89.1 µM
  LC50: > 100 µM
UACC-257; read-out: Log TGI (converted)
  TGI: > 100 µM
U-251
  GI50: 24 µM
  LC50: > 100 µM
U-251; read-out: Log TGI (converted)
  TGI: > 100 µM
OVCAR-3
  GI50: 3.72 µM
OVCAR-3; [4]
  CC50: > 100 µM
OVCAR-3; read-out: Log TGI (converted)
  TGI: > 100 µM
CCRF-CEM
  LC50: > 100 µM
CCRF-CEM; read-out: Log TGI (converted)
  TGI: > 100 µM
CCRF-CEM; read-out: pGI50 (converted)
  GI50: 21.4 µM
RXF 393
  GI50: 37.2 µM
  LC50: > 100 µM
RXF 393; read-out: Log TGI (converted)
  TGI: > 100 µM
KM12
  GI50: 4.17 µM
KM12; [4]
  CC50: > 100 µM
KM12; read-out: Log TGI (converted)
  TGI: > 100 µM
EKVX
  GI50: 49 µM
  LC50: > 100 µM
EKVX; read-out: Log TGI (converted)
  TGI: > 100 µM
